Results of several laboratories.
Compare with care: the assays were run in different laboratories.
Matrix: Caco-2

For `O=C(CCCN1CCC2(CC1)C(=O)NCN2c1ccccc1)N(CC1CCCCC1)c1ccccc1`, the Papp B→A was 6.8 ×10⁻⁶ cm/s.
`C/N=c1\nc(-c2ccccc2)n(-c2ccccc2)s1` gave a Papp A→B of 38.9 ×10⁻⁶ cm/s (20 µM; 95 min).
With `COc1ccc2c(c1)[C@]13CCCC[C@@H]1[C@H](C2)N(C)CC3` the Papp A→B was 34.9 ×10⁻⁶ cm/s (10 µM; pH 6.5).
The Papp A→B of `C[C@H]1O[C@@H](O[C@H]2[C@@H](O)C[C@H](O[C@H]3[C@@H](O)C[C@H](O[C@H]4CC[C@@]5(C)[C@H](CC[C@@H]6[C@@H]5C[C@@H](O)[C@]5(C)[C@@H](C7=CC(=O)OC7)CC[C@]65O)C4)O[C@@H]3C)O[C@@H]2C)C[C@H](O)[C@@H]1O` is reported as 4.28 ×10⁻⁶ cm/s (10 µM; 1 h; pH 7.4).
The Papp A→B of `N=c1c2c(-c3ccccc3)c(-c3ccccc3)n(Cc3ccccc3)c2ncn1[C@H]1CC[C@H](O)CC1` is reported as 0.2 ×10⁻⁶ cm/s (3 µM; 2 h; pH 7.4).
`C[C@]12C[C@@H](O)[C@H]3[C@@H](CC[C@]4(O)C[C@@H](O)C[C@@H](O)[C@]34CO)[C@@]1(O)CC[C@@H]2c1cn(Cc2ccccc2)nn1` gave a Papp A→B of 0.19 ×10⁻⁶ cm/s (1 h; pH 6.5).
`CC[C@@]1(O)C(=O)OCc2c1cc1n(c2=O)Cc2cc3ccccc3nc2-1` gave a Papp A→B of 36 ×10⁻⁶ cm/s (100 µM; 105 min).
For `COc1cc2c(c(OC)c1OC)-c1ccc(OC)c(=O)cc1[C@@H](NC(C)=O)CC2`, the Papp A→B was 0.2 ×10⁻⁶ cm/s.
